Results published in ChEMBL document CHEMBL1938301, “Cyclohexane 1,3-diones and their inhibition of mutant SOD1-dependent protein aggregation and toxicity in PC12 cells” (Bioorg Med Chem, 2012).
Active and inactive are the calls of the source.

Assays:
[1] = system: Cerebral cortex neuron; assay: Cytoprotective activity against MG132-induced cytotoxicity in rat primary cortical neurons cells assessed as cell viability at 100 uM pre-treated for 24 hrs before MG132-induction measured after 48 hrs by Calcein-AM-based fluorimetry; type: functional
How it was run: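 Neurons from E18 rat cortex (Sprague-Dawley or Fischer 344), papain-dissociated, plated at 20,000 cells/well on poly-D-lysine, cultured 5 days in Neurobasal/B27 (~90% neurons). Six-point series from 100 μM top in roughly one-third steps, 24 h pre-incubation, then MG132 100 nM final. Viability read 48 h later by Calcein-AM (1 μM, 20 min, RT) fluorescence. Active if ≥5 SD above MG132 controls.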

[2] = system: PC-12; assay: Cytoprotective activity against MG132-induced cytotoxicity in rat PC12 cells assessed as cell viability at 100 uM pre-treated for 24 hrs before MG132-induction measured after 48 hrs by Calcein-AM-based fluorimetry; type: functional
[3] = system: PC-12; assay: Inhibition of SOD1 G93A mutant protein aggregation-mediated cytotoxicity in rat PC12 cells expressing yellow fluorescent protein assessed as increase in cell viability relative to radicicol; type: cell-based; design: concentration or dose not given beside the values
How it was run: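 PC12 cells expressing G93A SOD1-YFP; MG132 proteasome inhibition induces cytotoxic mutant SOD1 aggregates. Cell survival measured as protection read-out; efficacy expressed relative to radicicol positive control.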

[4] = system: HEK293; assay: Cytoprotective activity against MG132-induced cytotoxicity in human HEK293 cells assessed as cell viability at 100 uM pre-treated for 24 hrs before MG132-induction measured after 48 hrs by Calcein-AM-based fluorimetry; type: functional
[5] = system: HeLa; assay: Cytoprotective activity against MG132-induced cytotoxicity in human HeLa cells assessed as cell viability at 100 uM pre-treated for 24 hrs before MG132-induction measured after 48 hrs by Calcein-AM-based fluorimetry; type: functional
[6] = system: SH-SY5Y; assay: Cytoprotective activity against MG132-induced cytotoxicity in human SH-SY5Y cells assessed as cell viability at 100 uM pre-treated for 24 hrs before MG132-induction measured after 48 hrs by Calcein-AM-based fluorimetry; type: functional
[7] = Ratio of drug level in brain to plasma in mutant SOD1 G93A transgenic mouse at 50 mg/kg, ip after 4 hrs; type: ADME, organism-based; design: dose 50 mg/kg, route intraperitoneal; conditions: read-out: BPR
How it was run: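 Single i.p. bolus of 50 mg/kg in G93A SOD1 transgenic mice (18 animals). Blood and brain sampled at 0–24 h, snap-frozen in liquid nitrogen and stored at −80 °C. Brain and plasma concentrations were compared at 4 h, within the plasma plateau.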

[8] = system: Liver microsomes; assay: Half life in human liver microsomes at 5 uM by LC-MS/MS analysis; type: ADME, Microsome
How it was run: (§1)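 Incubation at 37 °C, in duplicate, with human or mouse liver microsomes (0.275 mg/mL protein) in 100 mM potassium phosphate pH 7.4 with 2 mM NADPH and 3 mM MgCl2. A minus-NADPH control was run. Samples were taken at 15 s and at 10, 20, 40 and 60 min, quenched in acidified acetonitrile with internal standard, and parent was quantified by LC-MS/MS. T1/2 = ln2/k from an exponential fit.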

[9] = system: Caco-2; assay: Apparent permeability from basolateral to apical side of human Caco2 cells at 50 uM after 2 hrs […]; type: ADME, cell-based; conditions: caco-2, 2 h
How it was run: (§2)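 Caco-2 monolayers on collagen-coated inserts, differentiated 3 weeks. The compound is dosed at 50 μM in HEPES/HBSS/glucose buffer, apical pH 6.5 and basolateral pH 7.4. For A→B, compound and 100 μM Lucifer yellow go apical. For B→A, compound goes basolateral with Lucifer yellow apical. Incubation is 2 h. Lucifer yellow fluorescence checks monolayer integrity (<1% transport). Papp = (dQ/dt)/(c0·A), in 10−6 cm/s.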

[10] = Solubility of the compound in phosphate buffer saline after 1 hrs by spectrophotometry; type: physicochemical; conditions: phosphate buffered saline
How it was run: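 DMSO stocks at 100× final (threefold serial dilutions) diluted into PBS and held 1 h at room temperature. Precipitate checked visually and by absorbance at 450 nm. The solubility limit was taken as the highest concentration not cloudy and with absorbance not above background.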

[11] = Oral bioavailability in Sprague-Dawley rat at 1 mg/kg; type: ADME, organism-based; conditions: in vivo
[12] = system: Rattus norvegicus; assay: Dose normalised AUC in Sprague-Dawley rat at 1 mg/kg, iv; type: ADME, organism-based; design: dose 1 mg/kg, route intravenous; conditions: in vivo
[13] = system: Rattus norvegicus; assay: Dose normalised AUC in Sprague-Dawley rat at 1 mg/kg, po; type: ADME, organism-based; design: dose 1 mg/kg, route oral; conditions: in vivo
[14] = in vivo; conditions: Sprague-Dawley, rat, po, 1 mg/kg
[15] = Toxicity in mouse administered as ip starting at 5 mg/kg and doubling the compound bid each day; type: organism-based; design: dose 5 mg/kg, route intraperitoneal; conditions: in vivo
How it was run: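 Maximum tolerated dose in mice by intraperitoneal injection. Dosing began at 5 mg/kg and was doubled b.i.d. each day, given once in the morning and once mid-afternoon.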

[16] = (§3) Inhibition of SOD1 G93A mutant protein aggregation-mediated cytotoxicity in rat PC12 cells expressing yellow fluorescent protein assessed as increase in cell viability; type: cell-based; conditions: PC-12
[17] = system: Caco-2; assay: Apparent permeability from apical to basolateral side of human Caco2 cells at 50 uM after 2 hrs […]; type: ADME, cell-based; conditions: caco-2, 2 h; how it was run: as §2
[18] = Half life in Sprague-Dawley rat at 1 mg/kg, po; type: ADME, organism-based; design: dose 1 mg/kg, route oral; conditions: in vivo
[19] = system: Liver; assay: Half life in mouse liver microsomes at 5 uM by LC-MS/MS analysis; type: ADME, Microsome; how it was run: as §1
[20] = Volume of distribution at steady state in Sprague-Dawley rat at 1 mg/kg, iv; type: ADME, organism-based; design: dose 1 mg/kg, route intravenous; conditions: in vivo, read-out: Vdss
[21] = target: hERG (KCNH2) (Homo sapiens, UniProt Q12809); assay: Inhibition of human ERG expressed in HEK293 cells at 10 uM; type: cell-based; conditions: HEK293 cells expressing hERG
Sequence of hERG (KCNH2) (Q12809 whole entry): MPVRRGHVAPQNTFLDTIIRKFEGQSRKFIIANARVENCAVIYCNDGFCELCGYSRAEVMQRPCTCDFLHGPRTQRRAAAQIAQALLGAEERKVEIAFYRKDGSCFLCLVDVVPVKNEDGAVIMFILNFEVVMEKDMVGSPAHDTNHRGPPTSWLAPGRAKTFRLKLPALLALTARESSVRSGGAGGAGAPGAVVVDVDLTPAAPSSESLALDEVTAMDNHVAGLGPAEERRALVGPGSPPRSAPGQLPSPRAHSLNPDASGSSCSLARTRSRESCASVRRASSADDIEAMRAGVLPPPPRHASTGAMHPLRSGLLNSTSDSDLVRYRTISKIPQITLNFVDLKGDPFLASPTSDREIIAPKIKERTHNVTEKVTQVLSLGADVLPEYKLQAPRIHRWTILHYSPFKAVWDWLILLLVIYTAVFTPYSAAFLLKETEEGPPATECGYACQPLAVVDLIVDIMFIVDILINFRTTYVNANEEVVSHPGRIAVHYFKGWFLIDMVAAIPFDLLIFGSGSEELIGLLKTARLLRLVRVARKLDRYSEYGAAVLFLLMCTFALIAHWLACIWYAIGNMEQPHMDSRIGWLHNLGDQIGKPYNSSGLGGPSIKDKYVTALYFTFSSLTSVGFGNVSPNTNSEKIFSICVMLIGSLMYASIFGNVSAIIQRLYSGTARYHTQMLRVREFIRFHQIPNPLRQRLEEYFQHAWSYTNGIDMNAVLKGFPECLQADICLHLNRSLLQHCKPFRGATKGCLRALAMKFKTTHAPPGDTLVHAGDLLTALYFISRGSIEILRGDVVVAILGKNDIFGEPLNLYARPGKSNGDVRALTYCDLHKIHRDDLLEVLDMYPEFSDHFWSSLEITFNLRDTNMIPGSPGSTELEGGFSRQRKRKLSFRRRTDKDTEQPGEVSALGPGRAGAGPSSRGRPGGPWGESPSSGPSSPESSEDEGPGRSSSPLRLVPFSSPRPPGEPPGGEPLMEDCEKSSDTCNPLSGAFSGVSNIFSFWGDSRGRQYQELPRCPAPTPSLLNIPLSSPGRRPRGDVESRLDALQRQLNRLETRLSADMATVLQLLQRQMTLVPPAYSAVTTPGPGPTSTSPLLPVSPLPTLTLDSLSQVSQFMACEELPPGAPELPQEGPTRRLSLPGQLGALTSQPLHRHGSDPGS

[22] = Clearance in Sprague-Dawley rat at 1 mg/kg, iv; type: ADME, organism-based; design: dose 1 mg/kg, route intravenous; conditions: in vivo
[23] = Half life in Sprague-Dawley rat at 1 mg/kg, iv; type: ADME, organism-based; design: dose 1 mg/kg, route intravenous; conditions: in vivo
[24] = AUClast in Sprague-Dawley rat at 1 mg/kg, iv; type: ADME, organism-based; design: time 0 - last, dose 1 mg/kg, route intravenous; conditions: plasma
[25] = AUClast in Sprague-Dawley rat at 1 mg/kg, po; type: ADME, organism-based; design: time 0 - last, dose 1 mg/kg, route oral; conditions: plasma
[26] = Cmax in Sprague-Dawley rat at 1 mg/kg, po; type: ADME, organism-based; design: dose 1 mg/kg, route oral; conditions: in vivo
[27] = system: Plasma; assay: Half life in mouse plasma at 5 uM by LC-MS/MS analysis; type: ADME, cell-free
How it was run: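 Mouse plasma incubation at 37 °C in duplicate alongside a PBS control, with warfarin and diltiazem as controls. Time points at 15 s and 10, 20, 40 and 60 min; samples precipitated with acetonitrile containing internal standard, then LC-MS/MS. Plasma/PBS response ratio gave % remaining, fitted first-order for half-life.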

[28] = system: Caco-2; assay: Efflux ratio of permeability from basolateral to apical over apical to basolateral side in human Caco2 cells at 50 uM after 2 hrs […]; type: ADME, cell-based; conditions: caco-2, 2 h
How it was run: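 Caco-2 monolayers were grown for three weeks on collagen-coated inserts and fed every 2 days. The transport buffer was 10 mM HEPES with 1.98 g/L glucose in HBSS, pH 6.5 apical and pH 7.4 basolateral. Compound was added at 50 μM on the donor side, with 100 μM Lucifer yellow apically, for 2 h. Compound was quantified by LC-MS/MS; Lucifer yellow fluorescence checked monolayer integrity. Papp = (dQ/dt)/(c0·A); ratio taken as B→A over A→B.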

[29] = system: PC-12; assay: as §3; type: cell-based

Compound: O=C1CC(=O)N(CCc2ccccc2)C(=O)N1CCc1ccccc1
- Activity [1]: Active
- Activity [2]: Active
- Efficacy [3]: 100%
- Activity [4]: Active
- Activity [5]: Active
- Activity [6]: Active

Compound: O=C1CC(=O)CC(c2cc(C(F)(F)F)cc(C(F)(F)F)c2)C1
- Kp at 4 h [7]: 0.86
- t1/2 [8]: >= 180 min
- Papp [9]: 5.7 cm'-6/s
- solubility at 1 h [10]: ≥ 500 µM
- Activity [1]: inactive
- bioavailability [11]: 89%
- AUC/dose [12]: 1996 ng·h/mL
- AUC/dose [13]: 1774 ng·h/mL
- Tmax [14]: 0.5 h
- MTD [15]: 80 mg/kg
- EC50 [16]: 700 nM
- Activity [2]: Active
- Efficacy [3]: 100%
- Papp [17]: 38 cm'-6/s
- half-life [18]: 3.2 h
- t1/2 [19]: >= 180 min
- Vd [20]: 1.5 L/kg
- Activity [4]: inactive
- inhibition at 10 µM [21]: 7.8%
- clearance [22]: 8.4 mL/min/kg
- half-life [23]: 3.7 h
- AUC(0-t) [24]: 1980 ng·h/mL
- Activity [5]: inactive
- Activity [6]: inactive
- AUC(0-t) [25]: 1760 ng·h/mL
- Cmax [26]: 468 ng/mL

Compound: CC(Oc1cc(C(F)(F)F)cc(C(F)(F)F)c1)C1CC(=O)CC(=O)C1 (racemic)
- t1/2 [8]: 1.18 h
- Papp [9]: 3.1 cm'-6/s
- EC50 [16]: 700 nM
- Efficacy [3]: 100%
- Papp [17]: 24.8 cm'-6/s
- t1/2 [19]: 0.75 h
- t1/2 [27]: > 1 h
- Ratio [28]: 0.1

Compound: C[C@@H]1C[C@H]2O[C@@H]2/C=C\C=C\C(=O)Cc2c(Cl)c(O)cc(O)c2C(=O)O1
- Efficacy [29]: 85%

Compound: O=c1cc(COc2cc(Cl)cc(Cl)c2)[nH][nH]1
- Activity [1]: Active
- Activity [2]: Active
- Activity [4]: Active
- Activity [5]: Active
- Activity [6]: Active

Compound: O=C1CC(=O)CC(c2ccc(OCCCc3ccccc3)cc2)C1
- EC50 [16]: 1300 nM
- Efficacy [3]: 100%

Compound: O=C1CC(=O)CC(c2ccoc2)C1
- EC50 [16]: > 32000 nM
- Efficacy [3]: 100%

Compound: O=C1CC(=O)CC(c2cc(-c3ccc(F)cc3)cc(-c3ccc(F)cc3)c2)C1
- EC50 [16]: 3070 nM
- Efficacy [3]: 100%

Compound: O=C1CC(=O)CC(c2ccc(C(F)(F)F)cc2)C1
- EC50 [16]: 8300 nM
- Efficacy [3]: 100%

Compound: CCOc1ccc(C2CC(=O)CC(=O)C2)c(OCC)c1
- EC50 [16]: 1490 nM
- Efficacy [3]: 100%

Compound: O=C1CC(=O)CC(c2cccc(C(F)(F)F)c2)C1
- EC50 [16]: 3330 nM
- Efficacy [3]: 100%

Compound: O=C1CC(=O)CC(c2ccc(Oc3ccc(Cl)cc3)cc2)C1
- EC50 [16]: 2880 nM
- Efficacy [3]: 100%

Compound: O=C1CC(=O)CC(c2ccccc2Oc2ccc(F)cc2)C1
- EC50 [16]: 1160 nM
- Efficacy [3]: 100%

Compound: O=C1CC(=O)CC(c2cc(Cl)cc(Cl)c2)C1
- EC50 [16]: 2350 nM
- Efficacy [3]: 100%

Compound: O=C1CC(=O)CC(c2cc(-c3ccccc3)cc(C(F)(F)F)c2)C1
- EC50 [16]: 730 nM
- Efficacy [3]: 100%

Compound: CSc1ccc(C2CC(=O)CC(=O)C2)cc1
- EC50 [16]: > 32000 nM
- Efficacy [3]: 100%

Compound: COc1cc(OC)cc(C2CC(=O)CC(=O)C2)c1
- EC50 [16]: 5200 nM
- Efficacy [3]: 100%
